Test results reported in ChEMBL document CHEMBL1130878 (Bioorg Med Chem Lett, 1998).

Columns and labels:
[1] = biological target: T1, Endothelin receptor type B (Sus scrofa, UniProt P35463); test: In vitro ability to inhibit specific [125I]ET1 binding to porcine kidney (inner medulla) membranes Endothelin B receptor
T1 sequence (P35463 whole entry): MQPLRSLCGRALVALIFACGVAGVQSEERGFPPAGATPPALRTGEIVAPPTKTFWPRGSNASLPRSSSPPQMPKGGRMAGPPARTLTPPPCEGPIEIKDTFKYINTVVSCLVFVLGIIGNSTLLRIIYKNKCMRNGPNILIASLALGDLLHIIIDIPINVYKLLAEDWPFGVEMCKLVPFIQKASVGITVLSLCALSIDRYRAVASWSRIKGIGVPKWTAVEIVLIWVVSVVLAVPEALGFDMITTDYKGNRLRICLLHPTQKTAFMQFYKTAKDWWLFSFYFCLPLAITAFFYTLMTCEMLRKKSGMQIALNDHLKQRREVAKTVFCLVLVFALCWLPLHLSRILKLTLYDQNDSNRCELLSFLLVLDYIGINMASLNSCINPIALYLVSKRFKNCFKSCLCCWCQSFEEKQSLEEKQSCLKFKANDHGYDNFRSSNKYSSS

Endothelin-1 receptor = biological target: T2, Endothelin-1 receptor (Rattus norvegicus, UniProt P26684); test: In vitro ability to inhibit specific [125I]ET1 binding to rat aorta membranes Endothelin A receptor; format: tissue-based
T2 sequence (P26684 whole entry): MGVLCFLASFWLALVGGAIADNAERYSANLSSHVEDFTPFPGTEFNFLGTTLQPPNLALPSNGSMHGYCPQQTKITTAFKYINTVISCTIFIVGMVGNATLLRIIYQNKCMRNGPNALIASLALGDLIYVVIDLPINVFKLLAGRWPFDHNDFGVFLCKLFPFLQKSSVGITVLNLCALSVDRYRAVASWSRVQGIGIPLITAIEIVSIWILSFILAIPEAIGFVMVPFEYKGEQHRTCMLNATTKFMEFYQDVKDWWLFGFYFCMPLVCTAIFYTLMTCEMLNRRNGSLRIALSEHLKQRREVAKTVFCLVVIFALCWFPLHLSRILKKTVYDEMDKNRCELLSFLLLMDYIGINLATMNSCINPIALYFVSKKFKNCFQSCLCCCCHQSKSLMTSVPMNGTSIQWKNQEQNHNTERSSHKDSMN

Rattus norvegicus = organism: Rattus norvegicus; test: Compound was evaluated for the functional assay performed by obtaining ET-1 concentration-response curves [pA2(ETA)] in isolated rat aortic rings; details: Aorta, read-out: pA2 (converted)
How it was run: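 Functional ETA assay: ET-1 concentration-response curves in isolated rat aortic rings with the endothelium removed. Antagonism is expressed as pA2.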

Oryctolagus cuniculus = organism: Oryctolagus cuniculus; test: Compound was evaluated for the functional assay performed by obtaining sarafotoxin 6c concentration-response curves [pA2(ETB)] in isolated rabbit jugularis vein

| Compound | IC50 [1] [nM] | IC50 (Endothelin-1 receptor) [nM] | Kb (Rattus norvegicus) [nM] | Kb (Oryctolagus cuniculus) [nM] |
| --- | --- | --- | --- | --- |
| COc1ccc(C(=O)/C(Cc2ccccc2)=C(\C(=O)O)c2ccc3nsnc3c2)cc1 | 1200 | 26 | 25.1 |  |
| COc1ccc(C(=O)/C(Cc2ccc3c(c2)OCO3)=C(\C(=O)O)c2ccc3nsnc3c2)cc1 | 1500 | 66 |  |  |
| COc1ccc(C/C(C(=O)c2ccc(OC)cc2)=C(/C(=O)O)c2ccc3nsnc3c2)cc1 | 1800 | 28 |  |  |
| COc1ccc(C(=O)/C(Cc2cc(OC(C)C)c(OC(C)C)c(OC(C)C)c2)=C(\C(=O)O)c2ccc3nsnc3c2)cc1 | 220 | 57 |  |  |
| COc1cc(C/C(C(=O)c2ccc(OC(F)F)cc2)=C(/C(=O)O)c2ccc3nsnc3c2)cc(OC)c1OC | 1900 | 160 |  |  |
| COc1cc(C/C(C(=O)c2ccc(OC(C)C)cc2)=C(/C(=O)O)c2ccc3nsnc3c2)cc(OC)c1OC | 550 | 64 |  |  |
| COc1cc(C/C(C(=O)c2ccc(OC(C)C)c(F)c2)=C(/C(=O)O)c2ccc3nsnc3c2)cc(OC)c1OC | 290 | 65 |  |  |

Now those with a lower IC50 (Endothelin-1 receptor), led by results:

| IC50 [1] [nM] | IC50 (Endothelin-1 receptor) [nM] | Compound | Kb (Rattus norvegicus) [nM] | Kb (Oryctolagus cuniculus) [nM] |
| --- | --- | --- | --- | --- |
| 4800 | 16 | COc1ccccc1C(=O)/C(Cc1cc(OC)c(OC)c(OC)c1)=C(\C(=O)O)c1ccc2nsnc2c1 |  |  |
| 2900 | 14 | COc1ccc(C(=O)/C(Cc2ccc(OC)c(F)c2)=C(\C(=O)O)c2ccc3nsnc3c2)cc1 |  |  |
|  | 12 | COc1cc(F)ccc1C(=O)/C(Cc1cc(OC)c(OC)c(OC)c1)=C(\C(=O)O)c1ccc2nsnc2c1 |  |  |
| 400 | 6.5 | COc1cc(C/C(C(=O)c2ccc3c(c2)OCO3)=C(/C(=O)O)c2ccc3nsnc3c2)cc(OC)c1OC |  |  |
|  | 3 | COc1ccc(C(=O)/C(Cc2cc(OC)c(OC)c(OC)c2)=C(\C(=O)O)c2ccc3nsnc3c2)c(F)c1 |  |  |
| 180 | 1 | COc1ccc(C(=O)/C(Cc2cc(OC)c(OC)c(OC)c2)=C(\C(=O)O)c2ccc3nsnc3c2)cc1Cl |  |  |
| 340 | 0.3 | COc1ccc(C(=O)/C(Cc2cc(OC)c(OC)c(OC)c2)=C(\C(=O)O)c2ccc3nsnc3c2)cc1 | 3.16 | 794 |
